Screening results as filed in PubChem.
A selection: hits, their analogues and other compounds. The true share with any hit is near 1.7%.
CAL PDZ FP-1: inhibitors of human CAL PDZ peptide binding | purified CAL PDZ, TMR-peptide fluorescence polarization, 1 h | Q9HD26 | inhibition, % at 24.9 µM | actives 0.92% (n = 300,000);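 active = mean inhibition of at least 30% with at least half of replicates also reaching 30%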;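 also: 0% = DMSO neutral control and 100% = excess unlabeled competitor peptide PRC23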
CAL PDZ FP-2: human CAL PDZ-peptide interaction inhibition; Q9HD26; purified CAL PDZ, TMR-peptide fluorescence polarization, 1 h; inhibition, % at 20 µM; actives 0.02% (n = 330,000);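 active = highest replicate inhibition of at least 40%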;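 also: plate controls were DMSO neutral control wells for no effect and unlabeled competitor peptide control wells for full effect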
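System: tagged CAL PDZ domain. Schedule: 1 h room-temperature incubation prior to read. Signal: fluorescence polarization (mP). Measure: percent inhibition from loss of millipolarization.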
PGC1a acetyl inh: lowers PGC1a acetylation signal in U2OS cells; inhibition, % at 15.6 µM; AlphaScreen anti-acetyl-lysine; with virally co-expressed GCN5 acetyltransferase; actives 0.17% (n = 350,000);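 active = every replicate shows inhibition of at least 40%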;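 also: 0% = neutral control wells and 100% = positive control wells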
ARNT TACC3 PPI: disrupts binding between human ARNT and TACC3 | Q9Y6A5 | AID 623870 | AlphaScreen His-ARNT PAS-B/GST-TACC3 binding, luminescence; TACC3 fragment carries E629A point mutation | actives 0.66% (n = 390,000) | inhibition, % at 9.99 µM;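 active = mean inhibition of replicates at least 50% and at least half of replicates each reaching 50%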;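 also: 0% = complete ARNT plus TACC3 wells and 100% = ARNT alone without TACC3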
CFTR F508del cor: CFTR F508del correction in bronchial cells. CFBE cells, YFP halide quenching; stimulated with forskolin plus potentiator P3; % fluorescence drop versus neutral controls. activity (quench increase), % at 7.58 µM. actives 0.36% (n = 350,000);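 active = mean added fluorescence quench of at least 8% versus neutral control, with both replicates also reaching 8%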;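 also: cells transiently co-express mutant CFTR-F508del with the halide-sensitive YFP; corrector assay measuring rescue of mutant channel to the surface after 24 h compound exposure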
miR-122 sensor: inhibitors of miR-122 in Huh7 cells; Huh7 miR-122 Renilla luciferase sensor, 48 h; neutral wells = 0, positive control = 100; activation (reporter increase), % at 12.5 µM; actives 0.3% (n = 340,000); AID 602342;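 active = mean replicate activation score at least 90 and every replicate individually at or above 90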;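 also: higher luciferase means less miR-122 activity so hits act as miR-122 inhibitors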
Active calls of the source: *; [ ] = remark or other dose.

Screening CN(CC(=O)N1CCN(Cc2ccccc2)CC1)S(=O)(=O)c1cccc2nsnc12 returned CAL PDZ FP-1 -11.7, CAL PDZ FP-2 -0.7 and CFTR F508del cor -3.1.
Cc1cc(C(=O)N/N=C/c2cc([N+](=O)[O-])ccc2O)c2ccccc2n1 was read as CAL PDZ FP-1 -1.3, CAL PDZ FP-2 -0.5 and ARNT TACC3 PPI 75.9*.
`C[C@@H]1CN([C@H](C)CO)C(=O)c2cc(NC(=O)Nc3ccccc3)ccc2O[C@@H]1CN(C)S(=O)(=O)c1ccc(Cl)cc1` gave PGC1a acetyl inh -9.7, ARNT TACC3 PPI 2.9, CFTR F508del cor 2.8 and miR-122 sensor 100.3*[16.7 µM].
Screening Cc1ccc(NC2=C/C(=N/S(=O)(=O)c3cccs3)c3ccccc3C2=O)cc1C returned CAL PDZ FP-1 -3.9, CAL PDZ FP-2 0.5, PGC1a acetyl inh 6.0, ARNT TACC3 PPI -2.8 and miR-122 sensor 1.5.
Screening O=[N+]([O-])c1ccc(NN=Cc2ccc(O)cc2O)nc1 returned CAL PDZ FP-1 47.8*, CAL PDZ FP-2 3.3, PGC1a acetyl inh 7.8, ARNT TACC3 PPI 28.6, CFTR F508del cor 7.0 and miR-122 sensor 9.1.
Screening COCC(=O)N1CC(=O)N2[C@@H](CO)[C@H](c3ccc(-c4ccncc4)cc3)[C@@H]2C1 returned PGC1a acetyl inh 102.2* and CFTR F508del cor -2.9.
Screening S=C(Nc1ccc2nc(-c3ccccn3)c(-c3ccccn3)nc2c1)N1CCCCC1 returned CAL PDZ FP-1 -4.5, CAL PDZ FP-2 -0.6, PGC1a acetyl inh -1.0, ARNT TACC3 PPI 70.2* and miR-122 sensor -1.3.
For O=c1[nH]c2cc3ccccc3cc2nc1C(F)(F)F the results were CAL PDZ FP-1 -3.4, CAL PDZ FP-2 -0.7, ARNT TACC3 PPI -1.4, CFTR F508del cor -2.4 and miR-122 sensor -7.4.
For Oc1ccc(Cc2ccccc2)c2cccnc12 the results were PGC1a acetyl inh 30.1, CFTR F508del cor 0.9 and miR-122 sensor -12.6.
Cc1cc(NC(=O)NCc2ccccc2)c(=O)n(Cc2ccc(F)cc2)c1 was read as CAL PDZ FP-1 -3.7, ARNT TACC3 PPI 47.6* and CFTR F508del cor -1.0.
Screening O=[N+]([O-])c1ccc(O)c(/C=N/Nc2nc3ccccc3[nH]2)c1 returned CAL PDZ FP-1 1.1, CAL PDZ FP-2 0.8 and ARNT TACC3 PPI 83.5*.
Screening CN(CCOc1ccccc1)C(=O)c1cc([N+](=O)[O-])ccc1N1CCOCC1 returned CAL PDZ FP-1 33.0*, CAL PDZ FP-2 -0.7, ARNT TACC3 PPI 1.5 and CFTR F508del cor 3.0.
C[C@@H]1CCCCO[C@@H](CN(C)S(=O)(=O)c2cccs2)[C@H](C)CN([C@@H](C)CO)C(=O)c2cc(NC(=O)C3CCCCC3)ccc2O1 was read as PGC1a acetyl inh 1.3, ARNT TACC3 PPI -3.9, CFTR F508del cor -3.0 and miR-122 sensor 2.0[16.7 µM].
`COc1ccc(/C=N/Nc2ccccn2)cc1O` gave CAL PDZ FP-1 0.0, CAL PDZ FP-2 -1.2, PGC1a acetyl inh 4.3, ARNT TACC3 PPI 26.2*, CFTR F508del cor -0.6 and miR-122 sensor -8.6.
For C[C@H](CO)N1C[C@H](C)[C@H](CN(C)C)Oc2c(NC(=O)Nc3cccc4ccccc34)cccc2C1=O the results were PGC1a acetyl inh -4.2 and CFTR F508del cor -1.9.
`Cc1ccc(C(=O)OCC(=O)NCCN2C(=O)CSC2=O)cc1[N+](=O)[O-]` gave CAL PDZ FP-1 3.0, CAL PDZ FP-2 -0.6, PGC1a acetyl inh -3.9, ARNT TACC3 PPI -11.8, CFTR F508del cor -0.1 and miR-122 sensor -0.2.
